ChEMBL document CHEMBL5303300, “EUbOPEN Chemogenomics Library - Multiplex” (2023)
Several values for one entry are separate records, joined by “and”; a condition that tells them apart may be missing. Equal values may be shown once.

Tested on: U2OS
Assay: Multiplex assay against U2OS
Assay type: toxicity, cell-based
Settings: human, number of replicates 2
How it was run: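 Values for tubulin, mitochondrial-mass and membrane-permeability phenotypes are per cents of cells with healthy nuclei. These cells were identified by CellPathfinder machine-learning gating of live cells that had been stained at seeding with Hoechst33342, BioTracker Green Microtubule Cytoskeleton Dye, MitoTracker Red and Annexin V Alexa Fluor 680 and imaged on a CQ1 microscope at 37°C and 5% CO2 after compound addition. The gating first set Hoechst high-intensity objects apart from normal cells, then split normal cells into healthy, pyknosed or fragmented nuclei, and pyknosed cells into mitotic or apoptotic.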

[1] = 12 h, 1 µM, compound concentration 1 uM
[2] = 12 h, 10 µM, compound concentration 10 uM
[3] = 24 h, 1 µM, compound concentration 1 uM
[4] = 24 h, 10 µM, compound concentration 10 uM
[5] = 48 h, 1 µM, compound concentration 1 uM
[6] = 48 h, 10 µM, compound concentration 10 uM

Compound: CN1CCc2cc(Cl)c(O)cc2[C@@H](c2ccccc2)C1.Cl
- Population Apoptotic (%) [1]: 100% and 36%
- Population Healthy Nuclei (%) [1]: 58% and 86%
- Population Hoechst High Intensity Objects (%) [1]: 0%
- Population Membrane Permeable-Phenotype (%) [1]: 0%
- Population Mitochondria Different-Phenotype (%) [1]: 0%
- Population Normal (%) [1]: 100%
- Population Pyknosed Nuclei (%) [1]: 12% and 7%
- Population Tubulin-Different-Phenotype (%) [1]: 78% and 88%
- Population Apoptotic (%) [2]: 50% and 29%
- Population Fragmented Nuclei (%) [2]: 3% and 4%
- Population Healthy Nuclei (%) [2]: 75% and 85%
- Population Hoechst High Intensity Objects (%) [2]: 0%
- Population Membrane Permeable-Phenotype (%) [2]: 0% and 2%
- Population Mitochondria Different-Phenotype (%) [2]: 0%
- Population Mitotic Cells (%) [2]: 50% and 70%
- Population Normal (%) [2]: 100% and 99%
- Population Pyknosed Nuclei (%) [2]: 21% and 9%
- Population Tubulin-Different-Phenotype (%) [2]: 55% and 80%
- Population Apoptotic (%) [3]: 28% and 33%
- Population Healthy Nuclei (%) [3]: 56% and 87%
- Population Hoechst High Intensity Objects (%) [3]: 0%
- Population Membrane Permeable-Phenotype (%) [3]: 0% and 1%
- Population Mitochondria Different-Phenotype (%) [3]: 0%
- Population Mitotic Cells (%) [3]: 71% and 66%
- Population Normal (%) [3]: 100%
- Population Pyknosed Nuclei (%) [3]: 15% and 7%
- Population Tubulin-Different-Phenotype (%) [3]: 88% and 92%
- Population Apoptotic (%) [4]: 50% and 58%
- Population Fragmented Nuclei (%) [4]: 5% and 3%
- Population Healthy Nuclei (%) [4]: 85% and 87%
- Population Hoechst High Intensity Objects (%) [4]: 0%
- Population Membrane Permeable-Phenotype (%) [4]: 1%
- Population Mitochondria Different-Phenotype (%) [4]: 0%
- Population Mitotic Cells (%) [4]: 50% and 41%
- Population Normal (%) [4]: 100% and 99%
- Population Pyknosed Nuclei (%) [4]: 10% and 8%
- Population Tubulin-Different-Phenotype (%) [4]: 75% and 81%
- Population Apoptotic (%) [5]: 54% and 50%
- Population Fragmented Nuclei (%) [5]: 8% and 3%
- Population Healthy Nuclei (%) [5]: 73% and 92%
- Population Hoechst High Intensity Objects (%) [5]: 1% and 0%
- Population Membrane Permeable-Phenotype (%) [5]: 2% and 1%
- Population Mitochondria Different-Phenotype (%) [5]: 2% and 0%
- Population Mitotic Cells (%) [5]: 45% and 50%
- Population Normal (%) [5]: 98% and 100%
- Population Tubulin-Different-Phenotype (%) [5]: 80% and 90%
- Population Apoptotic (%) [6]: 50% and 53%
- Population Fragmented Nuclei (%) [6]: 11% and 3%
- Population Healthy Nuclei (%) [6]: 79% and 88%
- Population Hoechst High Intensity Objects (%) [6]: 0%
- Population Membrane Permeable-Phenotype (%) [6]: 0% and 2%
- Population Mitochondria Different-Phenotype (%) [6]: 1% and 0%
- Population Mitotic Cells (%) [6]: 50% and 46%
- Population Normal (%) [6]: 100%
- Population Pyknosed Nuclei (%) [6]: 9% and 7%
- Population Tubulin-Different-Phenotype (%) [6]: 87%

Compound: CN[C@@H]1C[C@H]2O[C@@](C)([C@@H]1OC)n1c3ccccc3c3c4c(c5c6ccccc6n2c5c31)C(=O)NC4 [STAUROSPORINE]
- Population Apoptotic (%) [2]: 40% and 72% and 59% and 58%
- Population Fragmented Nuclei (%) [2]: 50% and 34% and 30%
- Population Hoechst High Intensity Objects (%) [2]: 3% and 0%
- Population Membrane Permeable-Phenotype (%) [2]: 66% and 53% and 62% and 43%
- Population Mitochondria Different-Phenotype (%) [2]: 66% and 53% and 51% and 68%
- Population Mitotic Cells (%) [2]: 41% [middle of 4 runs]
- Population Normal (%) [2]: 96% and 100%
- Population Pyknosed Nuclei (%) [2]: 38% and 46% and 61% and 63%
- Population Tubulin-Different-Phenotype (%) [2]: 73% [middle of 4 runs]
- Population Apoptotic (%) [4]: 70% and 85% and 89%
- Population Fragmented Nuclei (%) [4]: 45% and 26% and 27% and 40%
- Population Healthy Nuclei (%) [4]: 5% and 3% and 4% and 8%
- Population Hoechst High Intensity Objects (%) [4]: 0% and 1%
- Population Mitochondria Different-Phenotype (%) [4]: 100% and 57% and 75% and 80%
- Population Mitotic Cells (%) [4]: 30% and 14% and 10%
- Population Normal (%) [4]: 100% and 98%
- Population Pyknosed Nuclei (%) [4]: 50% and 70% and 68%
- Population Tubulin-Different-Phenotype (%) [4]: 100% and 85% and 40%
- Population Apoptotic (%) [6]: 86% and 87% and 88% and 91%
- Population Healthy Nuclei (%) [6]: 6% and 5% and 4%
- Population Hoechst High Intensity Objects (%) [6]: 0%
- Population Membrane Permeable-Phenotype (%) [6]: 100% and 90% and 85%
- Population Mitochondria Different-Phenotype (%) [6]: 100% and 60% and 71%
- Population Mitotic Cells (%) [6]: 13% and 12% and 8%
- Population Normal (%) [6]: 100%
- Population Pyknosed Nuclei (%) [6]: 60% and 50% and 80% and 73%
- Population Tubulin-Different-Phenotype (%) [6]: 100% and 85%

Compound: Cc1ccc2c(c1CCC(=O)O)CC[C@@H](NS(=O)(=O)c1ccc(Cl)cc1)C2 [TERUTROBAN]
- Population Apoptotic (%) [1]: 44% and 33%
- Population Healthy Nuclei (%) [1]: 83% and 55%
- Population Hoechst High Intensity Objects (%) [1]: 0%
- Population Membrane Permeable-Phenotype (%) [1]: 1% and 0%
- Population Mitochondria Different-Phenotype (%) [1]: 1% and 0%
- Population Mitotic Cells (%) [1]: 56% and 66%
- Population Normal (%) [1]: 100%
- Population Pyknosed Nuclei (%) [1]: 11% and 7%
- Population Tubulin-Different-Phenotype (%) [1]: 92% and 47%
- Population Apoptotic (%) [2]: 44% and 50%
- Population Fragmented Nuclei (%) [2]: 8% and 2%
- Population Healthy Nuclei (%) [2]: 76% and 86%
- Population Hoechst High Intensity Objects (%) [2]: 0%
- Population Membrane Permeable-Phenotype (%) [2]: 4% and 2%
- Population Mitochondria Different-Phenotype (%) [2]: 2% and 0%
- Population Mitotic Cells (%) [2]: 55% and 50%
- Population Normal (%) [2]: 100%
- Population Pyknosed Nuclei (%) [2]: 15% and 10%
- Population Tubulin-Different-Phenotype (%) [2]: 73% and 87%
- Population Apoptotic (%) [3]: 50% and 61%
- Population Healthy Nuclei (%) [3]: 61% and 87%
- Population Hoechst High Intensity Objects (%) [3]: 0%
- Population Membrane Permeable-Phenotype (%) [3]: 0% and 1%
- Population Mitochondria Different-Phenotype (%) [3]: 0%
- Population Mitotic Cells (%) [3]: 50% and 38%
- Population Normal (%) [3]: 100%
- Population Pyknosed Nuclei (%) [3]: 5% and 8%
- Population Tubulin-Different-Phenotype (%) [3]: 66% and 92%
- Population Apoptotic (%) [4]: 66% and 62%
- Population Fragmented Nuclei (%) [4]: 9% and 2%
- Population Healthy Nuclei (%) [4]: 81% and 87%
- Population Hoechst High Intensity Objects (%) [4]: 0%
- Population Membrane Permeable-Phenotype (%) [4]: 5% and 0%
- Population Mitochondria Different-Phenotype (%) [4]: 3% and 0%
- Population Mitotic Cells (%) [4]: 33% and 37%
- Population Normal (%) [4]: 100%
- Population Pyknosed Nuclei (%) [4]: 8% and 10%
- Population Tubulin-Different-Phenotype (%) [4]: 75% and 92%
- Population Apoptotic (%) [5]: 37% and 58%
- Population Healthy Nuclei (%) [5]: 66% and 91%
- Population Hoechst High Intensity Objects (%) [5]: 0%
- Population Membrane Permeable-Phenotype (%) [5]: 2%
- Population Mitochondria Different-Phenotype (%) [5]: 0%
- Population Mitotic Cells (%) [5]: 62% and 41%
- Population Normal (%) [5]: 100%
- Population Pyknosed Nuclei (%) [5]: 11% and 5%
- Population Tubulin-Different-Phenotype (%) [5]: 73% and 94%
- Population Apoptotic (%) [6]: 25% and 57%
- Population Fragmented Nuclei (%) [6]: 3% and 1%
- Population Healthy Nuclei (%) [6]: 85% and 91%
- Population Hoechst High Intensity Objects (%) [6]: 0%
- Population Membrane Permeable-Phenotype (%) [6]: 4% and 1%
- Population Mitochondria Different-Phenotype (%) [6]: 4% and 0%
- Population Mitotic Cells (%) [6]: 75% and 42%
- Population Normal (%) [6]: 100%
- Population Pyknosed Nuclei (%) [6]: 10% and 6%
- Population Tubulin-Different-Phenotype (%) [6]: 72% and 93%
